pIC50, pKi: −log10 of the molar value. Calls of active or inactive are those of the source. No cut-off for these calls is given here.
Tests used:
Escherichia coli [1] = assay: Inhibition of intrinsic ATPase activity of Escherichia coli SecA expressed in Escherichia coli BL21.19 cells assessed as hydrolysis of ATP at 200 uM after 2 hrs by malachite green colorimetric method
Outline: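 Single-concentration screen: compound at 200 µM with His-tagged ecSecA at 0.5 µM (50 µg/ml) and 100 µM ATP, 37 °C, 2 h. Buffer was 50 mM Tris–HCl, 50 mM KCl, 5 mM MgCl2, 0.4 mg/ml BSA, pH 8.0. Free Pi was detected with malachite green reagent (20 min rt, absorbance 660 nm).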

Staphylococcus aureus = assay: Inhibition of intrinsic ATPase activity of Staphylococcus aureus SecA expressed in Escherichia coli BL21.19 cells assessed as hydrolysis of ATP after 2 hrs by malachite green colorimetric method; settings: dose or concentration not given here
Outline: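 His-tagged saSecA1 at 4 µM (400 µg/ml) was incubated at 28 °C for 2 h with 100 µM ATP. Buffer was 50 mM HEPES, 50 mM KCl, 2 mM MgCl2, 0.4 mg/ml BSA, pH 7.5. Liberated Pi was quantified with malachite green (20 min room temperature, 660 nm).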

[2] = Inhibition of intrinsic ATPase activity of Escherichia coli SecA expressed in Escherichia coli BL21.19 cells assessed as hydrolysis of ATP after 2 hrs by malachite green colorimetric method
Outline: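 Recombinant His-tagged ecSecA at 0.5 µM (50 µg/ml) was incubated at 37 °C with 100 µM ATP and compound (0–200 µM) for 2 h. Buffer was 50 mM Tris–HCl, 50 mM KCl, 5 mM MgCl2, 0.4 mg/ml BSA, pH 8.0. Released Pi was read with malachite green (20 min rt, 660 nm). Rates were taken relative to no-compound, and IC50 was fitted by nonlinear regression from three independent experiments.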

[3] = Inhibition of ATPase activity of Escherichia coli SecA expressed in Escherichia coli BL21.19 cells assessed as hydrolysis of ATP after 2 hrs using Dixon plot analysis by malachite green colorimetric method
Escherichia coli [4] = assay: Mixed-type inhibition of ATPase activity of Escherichia coli SecA expressed in Escherichia coli BL21.19 cells assessed as hydrolysis of ATP after 2 hrs using MM equation at 25 to 200 uM by malachite green colorimetric method

Structure (SMILES) | inhibition (Escherichia coli [1]) | inhibition (Staphylococcus aureus) | Activity (Escherichia coli [1]) | further results
Nc1nc(N2CCN(C(=O)COc3ccc(Cl)cc3)CC2)c2sc(-c3ccc(F)cc3)nc2n1 | 50% | – | – | –
Cc1cccc(NC(=O)N2CCN(c3nc4nc(N)nc(-c5ccc(F)cc5)c4s3)CC2)c1 | 50% | 40% | – | –
CC(=O)N1CCN(c2nc(N)nc3nc(-c4ccc(F)cc4)sc23)CC1 | 50% | – | – | –
Nc1nc(-c2ccc(F)cc2)c2sc(N3CCN(C(=O)COc4ccc(Cl)cc4)CC3)nc2n1 | 76% | – | – | pIC50 [2]: 3.87; pKi [3]: 4.22; inhibition (Escherichia coli [4]): Active
Nc1nc(N2CCOCC2)c2sc(/C=C/c3ccccc3)nc2n1 | 70% | 40% | – | pIC50 [2]: 3.71
Nc1nc(N2CCOCC2)c2sc(-c3ccc(F)cc3)nc2n1 | – | – | Active | –
CC(C)(C)OC(=O)N1CCN(c2nc3nc(N)nc(-c4ccc(F)cc4)c3s2)CC1 | 50% | – | – | –
Nc1nc(N2CCOCC2)c2sc(N3CCOCC3)nc2n1 | – | – | Active | –
COCCNc1nc2nc(N)nc(N3CCOCC3)c2s1 | – | – | Active | –
Nc1nc(-c2ccc(F)cc2)c2sc(N3CCNCC3)nc2n1 | 35% | – | – | –
Nc1nc(N2CCOCC2)c2sc(C#Cc3ccccc3)nc2n1 | – | 40% | Active | –
Cc1cccc(NC(=O)N2CCN(c3nc(N)nc4nc(-c5ccc(F)cc5)sc34)CC2)c1 | – | 40% | – | –
COCCNc1nc2nc(N)nc(-c3ccc(F)cc3)c2s1 | 50% | – | – | –

From ChEMBL document CHEMBL1641421, “Synthesis of novel 5-amino-thiazolo[4,5-d]pyrimidines as E. coli and S. aureus SecA inhibitors” (Bioorg Med Chem, 2011)
